# Experimental data taken from PubChem BioAssay.
# The source made the active and inactive calls.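 The calls were made as follows, unless noted: active = compounds giving at least 50% inhibition in the cell-based MKP-3 phosphatase rescue imaging test; inactive = the rest.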
# Tests used:
# [1] = inhibitors of TNFa-induced NFkB p65 translocation, primary screen, imaging, HUVEC, MLSMR starter and 10KST1 sets (AID 438;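 active = inhibition above 20% together with a positive visual image hit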;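 also: compound added about 3h40 before a 20 min TNFalpha stimulation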;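 as to inhibition: signal is the nuclear over cytoplasmic p65 intensity ratio per well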); details: HUVEC TNFa-induced p65 nuclear translocation; cell count: measured here: nuclei count (cytotoxicity indicator), at 2.08 µM; inhibition: at 2 µM, stronger effect = higher value, 0% TNFa-plus-vehicle, 100% no-TNFa wells
# [2] = endothelial E-selectin expression blockers – imaging, HUVEC, immunofluorescence, MLSMR starter and 10KST1 sets, primary screen (AID 487;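 active = visually confirmed hit in the image check and inhibition above 20%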;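 as to inhibition: signal is fraction of cell area covered by stained E-selectin grains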;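 as to nuclei count: 100% = median nuclei count of all wells on the same plate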); details: HUVEC TNFalpha-induced E-selectin immunofluorescence imaging, at 2 µM; inhibition: stronger effect = higher value; nuclei count: measured here: cell number, toxicity
# [3] = Primary imaging screen for DUSP6 inhibitors that restore phospho-Erk in transfected HeLa cells, chemical complementation (AID 609); details: HeLa MKP-3 transfected, phospho-Erk imaging KS statistic, at 10 µM, cells stimulated with TPA for 15 min;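 as to inhibition: phospho-Erk level distribution per well compared with pooled transfected vehicle control wells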
# [4] = molecular target: Dual specificity protein phosphatase 6 (Homo sapiens) (UniProt Q16828); test: as above; details: HeLa MKP-3 transfected, phospho-Erk imaging KS statistic; at 10 µM; stronger effect = higher value; cells stimulated with TPA for 15 min
# [5] = molecular target: Voltage-gated potassium channel subunit beta-2 (Rattus norvegicus) (UniProt P62483); test: inhibitors of rat Kvbeta2 reductase activity – biochemical, NADPH fluorescence, primary screen (AID 622;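 active = fluorescence slope higher than the sample average by over 3 SD, cut at about -0.22 in these data, passing the limit was not always enough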;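 also: slope of raw intensity against log time taken from 70 to 1610 s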); details: recombinant KvBeta, 4-cyanobenzaldehyde reduction, at 10 µM, stronger effect = higher value
# [6] = molecular target: Voltage-gated potassium channel subunit beta-2 (Rattus norvegicus) (UniProt P62483); test: enhancers of rat Kvbeta2 NADPH turnover – biochemical, NADPH fluorescence, primary screen (AID 623;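 active = NADPH fluorescence slope more negative than the mean of all samples by about 3 SD, 99.7% confidence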;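 also: fluorescence intensity change per second fitted from 20 to 320 s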); details: Recombinant KvBeta, NADPH fluorescence decrease slope, 10 min; at 10 µM; stronger effect = lower value
# [7] = molecular target: Muscarinic acetylcholine receptor M4 (Homo sapiens) (UniProt P08173); test: M4-linked GIRK flux change, two-sided – cell-based, HEK293 M4/GIRK, thallium flux, BTC-AM, M4 allosteric agonist project, primary screen (AID 625;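 active = fluorescence slope after compound addition differing from the mean of all tested samples at 99.7% confidence, mostly higher but some lower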;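 also: thallium influx through GIRK channels coupled to M4 in HEK293 cells with BTC-AM dye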); details: at 10 µM, actives lie on both sides
# In short: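 assay system = HEK293 cells with M4 receptor and GIRK channels | medium = pH 7.3 thallium assay buffer | doses = 10 µM final, single point | timing = cells overnight at 37 °C, BTC-AM loading 1 h, reads 2 min total | signal = BTC-AM fluorescence, 1 Hz kinetic reads | read-out = post-addition slope, 15–24 s, of baseline-normalized fluorescence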
# [8] = inhibitors of larval lipid processing in zebrafish, primary screen, whole organism, PED6 fluorescence, gall bladder and intestine (AID 686;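 active = a full or partial loss of lipid-probe fluorescence in the fish gall bladder, intestine or both, judged by eye; inactive = no fluorescence loss, or compound toxic to the fish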;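 also: larvae 5 to 7 days old with five fish per well; signal comes from phospholipase A2 cleavage of quenched PED6 carried via bile; overnight exposure to compound and PED6 before scoring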); details: Zebrafish larvae PED6 lipid processing, fluorescence scoring; screened at 20 µM (by protocol)
# In short: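 Also added: quenched phospholipase substrate PED6, 100 nM final, ingested by larvae; System: zebrafish larvae, 5-7 d; Quantity: 5 larvae per well; Compound: 20 µM single dose; Schedule: overnight compound and PED6 incubation; Read-out: visual per-well fluorescence inhibition score; Measured by: By-eye fluorescence microscopy; Medium: E3.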
# [9] = loss of swimming-algae plug formation – whole organism, Chlamydomonas reinhardtii, WT vs cilia-less mutant, absorbance, 96-well, primary screen (AID 463189;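 active = inhibition at or above 50% relative to wild type and mutant plate controls; inactive = inhibition below 50%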;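 also: 0% = wild type cc124 cells in DMSO and 100% = ciliumless bld1 mutant cells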); details: Chlamydomonas reinhardtii gravitaxis, OD600 absorbance, 2 days; at 10 µM; stronger effect = higher value
# [10] = measured here: cell density z-score
# [11] = measured here: nuclear c-Myc green intensity z-score
# [12] = measured here: nuclear pErk red intensity z-score, stronger effect = higher value
# Sequence of Dual specificity protein phosphatase 6 (Homo sapiens) (Q16828 whole entry, looked up): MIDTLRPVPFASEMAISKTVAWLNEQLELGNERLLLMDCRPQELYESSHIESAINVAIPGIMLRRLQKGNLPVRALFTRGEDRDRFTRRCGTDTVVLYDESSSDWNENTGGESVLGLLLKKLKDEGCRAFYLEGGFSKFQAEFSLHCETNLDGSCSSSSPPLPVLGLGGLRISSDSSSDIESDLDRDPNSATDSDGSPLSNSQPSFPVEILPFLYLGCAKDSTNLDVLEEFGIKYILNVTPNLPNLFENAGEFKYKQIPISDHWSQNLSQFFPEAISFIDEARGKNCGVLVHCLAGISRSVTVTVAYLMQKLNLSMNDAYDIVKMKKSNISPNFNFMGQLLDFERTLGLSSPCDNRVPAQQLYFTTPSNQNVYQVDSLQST
# Sequence of Muscarinic acetylcholine receptor M4 (Homo sapiens) (P08173 whole entry, looked up): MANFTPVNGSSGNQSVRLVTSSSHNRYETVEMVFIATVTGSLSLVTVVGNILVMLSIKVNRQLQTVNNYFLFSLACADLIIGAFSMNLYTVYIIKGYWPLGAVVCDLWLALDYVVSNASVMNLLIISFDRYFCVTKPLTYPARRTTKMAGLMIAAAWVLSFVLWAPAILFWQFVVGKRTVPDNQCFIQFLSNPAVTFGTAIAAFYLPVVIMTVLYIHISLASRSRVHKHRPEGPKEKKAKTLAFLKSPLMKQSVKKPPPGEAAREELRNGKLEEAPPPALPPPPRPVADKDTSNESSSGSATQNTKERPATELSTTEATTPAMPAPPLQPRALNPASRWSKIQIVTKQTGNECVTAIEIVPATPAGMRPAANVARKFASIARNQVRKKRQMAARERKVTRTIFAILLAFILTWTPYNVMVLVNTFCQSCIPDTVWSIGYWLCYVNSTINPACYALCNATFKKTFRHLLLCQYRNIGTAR
# Sequence of Voltage-gated potassium channel subunit beta-2 (Rattus norvegicus) (P62483 whole entry, looked up): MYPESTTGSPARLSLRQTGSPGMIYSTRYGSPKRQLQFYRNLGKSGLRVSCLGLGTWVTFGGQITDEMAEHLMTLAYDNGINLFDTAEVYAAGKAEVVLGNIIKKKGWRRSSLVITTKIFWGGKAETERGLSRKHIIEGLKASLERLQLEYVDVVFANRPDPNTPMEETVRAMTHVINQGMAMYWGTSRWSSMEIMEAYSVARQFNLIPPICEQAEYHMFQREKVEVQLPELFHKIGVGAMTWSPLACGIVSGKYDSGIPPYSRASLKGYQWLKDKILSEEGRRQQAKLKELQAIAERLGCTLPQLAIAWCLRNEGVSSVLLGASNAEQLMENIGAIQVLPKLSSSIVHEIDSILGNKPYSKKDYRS
SMILES,cell count [1],inhibition [1],inhibition [2],nuclei count [2] [%],"z-score [3, 10]","z-score [3, 11]","z-score [3, 12]",inhibition [4],fluorescence slope [5],NADPH fluorescence slope [6],fluorescence slope [7],outcome [8],inhibition [9]
CCN(CC)Cc1cc(C(C)=O)ccc1OCC(C)C,639,1.8% (inactive),3.7% (inactive),164,-0.466,0.382,-0.997,-5.62% (inactive),-0.462 (inactive),-4.7e-05 (inactive),0.00565 (inactive),inactive,29.4% (inactive)
COn1c(SC2CCCCC2)nc2ccccc2c1=O,587,-3.1% (inactive),-35.7% (inactive),160,0.823,0.448,-1.08,-7.28% (inactive),-0.48 (inactive),-7.1e-05 (inactive),0.00976 (inactive),inactive,0.873% (inactive)
CC1(C)Cc2c(C#N)c(OCC(=O)c3ccccc3)nc(-c3ccoc3)c2CO1,547,-9.6% (inactive),14.2% (inactive),98.1,0.66,-1.5,-0.876,-0.233% (inactive),-0.465 (inactive),2.6e-05 (inactive),0.00542 (inactive),inactive,56.8% (active)
COc1cccc(Cn2c(NCc3ccccn3)nc3c2c(=O)n(C)c(=O)n3C)c1,694,-20.9% (inactive),-199% (inactive),189,0.955,-1.34,-0.0315,17.8% (inactive),-0.5 (inactive),-7.9e-05 (inactive),0.00592 (inactive),inactive,4.17% (inactive)
Cc1ccc(N2C(=O)CC(Cn3nc(C)cc3C)C2=O)cc1 (centres undefined),471,-3.4% (inactive),5.8% (inactive),98.6,0.966,-0.538,-0.159,11.9% (inactive),-0.387 (inactive),-2e-06 (inactive),0.00565 (inactive),inactive,25.4% (inactive)
CCOC(=O)C(C)c1nc2ccccc2[nH]c1=O (centres undefined),579,-6.6% (inactive),-30.5% (inactive),164,-0.098,0.564,0.462,1.9e-07% (inactive),-0.397 (inactive),-6.3e-05 (inactive),0.00575 (inactive),inactive,12.9% (inactive)
CCC1(C)Cc2c(sc(NC(=O)CCC(=O)O)c2C#N)CO1 (centres undefined),525,-3.4% (inactive),-47% (inactive),165,1.02,0.907,0.102,9.91% (inactive),-0.382 (inactive),-5.7e-05 (inactive),0.00482 (inactive),inactive,-2.53% (inactive)
Cn1c(=O)[nH]c(=O)c2c1nc(N1CCN(c3cccc(Cl)c3)CC1)n2CCCc1ccccc1,620,-6% (inactive),-19.3% (inactive),104,0.751,-1.24,-0.00216,24% (inactive),-0.442 (inactive),-6.2e-05 (inactive),0.0083 (inactive),inactive,-0.786% (inactive)
CC1(C)Cc2c(c(-c3ccccc3Cl)[nH]c(=O)c2C#N)CO1,591,5.7% (inactive),-106% (inactive),134,0.999,-0.743,0.0604,11.9% (inactive),-0.384 (inactive),-2.7e-05 (inactive),0.00508 (inactive),inactive,20.5% (inactive)
COc1ccc(/C(O)=C2/C(=O)C(=O)N(CCN3CCOCC3)C2c2cccnc2)cc1OC (centres undefined),364,-4.2% (inactive),-126% (inactive),151,-0.575,1.61,-0.594,11.9% (inactive),-0.486 (inactive),-4.1e-05 (inactive),0.00405 (inactive),inactive,-1.91% (inactive)
Cc1ccc(N(CC(O)CN(C)C)S(=O)(=O)c2ccccc2)cc1 (centres undefined),587,-9.4% (inactive),6.4% (inactive),192,1.28,-0.151,0.0736,-4.59% (inactive),-0.384 (inactive),-7.3e-05 (inactive),0.00579 (inactive),inactive,11.5% (inactive)
Cc1ccc(CNc2oc(COc3ccccc3Cl)nc2C#N)cc1,402,-2.8% (inactive),-40.3% (inactive),82.6,-0.405,-0.319,-0.994,4.37% (inactive),-0.387 (inactive),2.1e-06 (inactive),0.00728 (inactive),inactive,28.6% (inactive)
CCOC(=O)Cn1nc(C)c2ccccc2c1=O,579,-1.2% (inactive),-43.5% (inactive),154,1.29,-0.0748,0.243,7.21% (inactive),-0.515 (inactive),-0.000104 (inactive),0.00507 (inactive),inactive,-2.22% (inactive)
